# Source: ChEMBL document CHEMBL5653605, “Reduced VEGF production, angiogenesis, and vascular regrowth contribute to the antitumor properties of dual mTORC1/mTORC2 inhibitors” (Cancer Res, 2011)
# The source made the active and inactive calls. No cut-off for these calls is given here.
# Experiments:
# OVCAR-5 [1] = experiment: Antitumor activity against human OVCAR-5 cells xenografted in nu/nu CD-1 mouse assessed as maximal tumor regression at 50 mg/kg qd administered for 14 days in presence of sunitinib and measured twice weekly relative to control; assay type: functional; conditions: time 14 day
# [2] = target: Proto-oncogene tyrosine-protein kinase Src (Homo sapiens, UniProt P12931); experiment: Inhibition of SRC (unknown origin) assessed as reduction in phosphorylated FAK level by cell based assay
# [3] = Inhibition of MAPK (unknown origin) signaling axis assessed as reduction in phosphorylated ERK1/2 level by cell based assay; conditions: Homo sapiens
# OVCAR-5 [4] = experiment: Antitumor activity against human OVCAR-5 cells xenografted in nu/nu CD-1 mouse assessed as tumor growth inhibition at 50 mg/kg qd administered for 14 days in presence of sunitinib and measured twice weekly relative to control; assay type: functional; conditions: OVCAR-5, 336 h, time 14 day, read-out: TGI
# Summary of the method: (§1)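 Xenograft combination study: H292 or Ovar-5 cells implanted s.c. in the right flank of nu/nu CD-1 mice. Ovar-5 cells grown in RPMI with 10% serum and 1% L-glutamine. […] Tumor growth followed, with growth inhibition reported as median TGI over the dosing period.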
# GEO = experiment: Antitumor activity against human GEO cells xenografted in nu/nu CD-1 mouse assessed as slower tumor growth at 65 mg/kg administered once a day for 12 days and measured twice weekly; assay type: functional, organism-based; conditions: time 12.0 day
# Ephrin type-A receptor 2 = Ephrin type-A receptor 2 (Homo sapiens, UniProt P29317); experiment: Inhibition of EphA2 phosphorylation (unknown origin) by cell based assay
# NCI-H292 [5] = experiment: Antitumor activity against human NCI-H292 cells xenografted in nu/nu CD-1 mouse assessed as tumor growth inhibition at 50 mg/kg qd administered for 21 days and measured twice weekly relative to control; assay type: functional; conditions: NCI-H292, 504 h, time 21 day, read-out: TGI; summary of the method: as §1
# OVCAR-3 [6] = experiment: Inhibition of S6K at […] residues in serum deprived/insulin stimulated human OVCAR-3 cells harboring PTEN and wild type PI3K assessed as inhibition of s6 substrate phosphorylation at […] residue at 0.001 to 10 uM preincubated for 2 hrs followed by insulin stimulation and measured immediately by Western blot analysis; assay type: cell-based; conditions: dose 0.001-10 µM
# NCI-H292 [7] = experiment: Antitumor activity against human NCI-H292 cells xenografted in nu/nu CD-1 mouse assessed as tumor growth inhibition at 50 mg/kg qd administered for 21 days in presence of sunitinib and measured twice weekly relative to control; assay type: functional; conditions: NCI-H292, 504 h, time 21 day, read-out: TGI; summary of the method: as §1
# [8] = target: Proline-rich AKT1 substrate 1 (Homo sapiens) (UniProt Q96B36); experiment: Inhibition of PRAS40 phosphorylation at Ser 246 residue in serum deprived/insulin stimulated human OVCAR-3 cells harboring PTEN and wild type PI3K preincubated for 2 hrs followed by insulin stimulation and measured immediately by Western blot analysis; assay type: cell-based; conditions: dose 0.001-10 µM
# [9] = target: T1, Serine/threonine-protein kinase mTOR (Homo sapiens, UniProt P42345); experiment: Inhibition of mTOR (unknown origin) assessed as reduction in 4E-BP1 phosphorylation by cell based assay
# [10] = target: Vascular endothelial growth factor receptor 2 (Homo sapiens, UniProt P35968); experiment: Inhibition of VEGFR2 phosphorylation (unknown origin) by cell based assay
# [11] = target: T1, Serine/threonine-protein kinase mTOR; experiment: Inhibition of mTOR (unknown origin)
# [12] = target: Phosphatidylinositol 4,5-bisphosphate 3-kinase catalytic subunit gamma isoform (Homo sapiens, UniProt P48736); experiment: Inhibition of PI3Kgamma (unknown origin) in presence of ATP by HTRF assay
# Summary of the method: (§2)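 PI3K activity by HTRF assay at […] ATP.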
# Mus musculus [13] = experiment: In vivo inhibition of 4E-BP1 phosphorylation at Ser37/46 residues in nu/nu CD-1 mouse xenografted with human GEO cells at 65 mg/kg administered for 12 days and measured 2 hrs post last dose by Western blot analysis; assay type: functional, organism-based; conditions: time 290.0 hrs
# Summary of the method: (§3)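 nu/nu CD-1 mice carrying s.c. GEO flank xenografts dosed 65 mg/kg for 12 days; tumors snap-frozen 2, 8, 24 h after dosing, homogenized in Triton X-100/HEPES pH 7.4 lysis buffer with phosphatase inhibitors; phospho and total 4E-BP1 (37/46), Akt (S473), S6 (235/236) quantified by Western blot; n=2.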
# [14] = target: Phosphatidylinositol 4,5-bisphosphate 3-kinase catalytic subunit beta isoform (Homo sapiens, UniProt P42338); experiment: Inhibition of PI3Kbeta (unknown origin) in presence of ATP by HTRF assay; summary of the method: as §2
# NCI-H292 [15] = experiment: Antitumor activity against human NCI-H292 cells xenografted in nu/nu CD-1 mouse assessed as maximal tumor regression at 50 mg/kg qd administered for 21 days in presence of sunitinib and measured twice weekly relative to control; assay type: functional; conditions: time 21 day
# [16] = target: Eukaryotic translation initiation factor 4E-binding protein 1 (Homo sapiens) (UniProt Q13541); experiment: Inhibition of 4E-BP1 phosphorylation at Ser 37/46 residues in serum deprived/insulin stimulated human OVCAR-3 cells harboring PTEN and wild type PI3K preincubated for 2 hrs followed by insulin stimulation and measured immediately by Western blot analysis; assay type: cell-based; conditions: dose 0.001-10 µM
# OVCAR-3 [17] = experiment: Inhibition of S6K phosphorylation at 235/236 residues in serum deprived/insulin stimulated human OVCAR-3 cells harboring PTEN and wild type PI3K at 0.001 to 10 uM preincubated for 2 hrs followed by insulin stimulation and measured immediately by Western blot analysis; assay type: cell-based; conditions: dose 0.001-10 µM
# [18] = target: Epidermal growth factor receptor (Homo sapiens, UniProt P00533); experiment: Inhibition of EGFR phosphorylation (unknown origin) by cell based assay
# [19] = target: RAC-alpha serine/threonine-protein kinase (Homo sapiens) (UniProt P31749); experiment: Inhibition of AKT phosphorylation at Ser 473 site in serum deprived/insulin stimulated human OVCAR-3 cells harboring PTEN and wild type PI3K preincubated for 2 hrs followed by insulin stimulation and measured immediately by Western blot analysis; assay type: cell-based; conditions: dose 0.001-10 µM
# mTORC2 = mTORC2 (Homo sapiens, UniProt P42345); experiment: Competitive inhibition of mTORC2 immunoprecipitated from human HeLa cells using His-tagged 4E-BP1 as substrate incubated for 30 mins in presence of ATP by chemiluminescence based ELISA
# Summary of the method: (§4)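 Native mTORC1 or mTORC2 complex immunoprecipitated from HeLa lysates; kinase reaction run at 1 mM ATP.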
# mTORC1 = mTORC1 (Homo sapiens, UniProt P42345); experiment: Competitive inhibition of mTORC1 immunoprecipitated from human HeLa cells using His-tagged 4E-BP1 as substrate incubated for 30 mins in presence of ATP by chemiluminescence based ELISA; summary of the method: as §4
# [20] = Drug concentration in nu/nu CD-1 mouse plasma xenografted with human GEO cells at 65 mg/kg administered for 12 days and measured 8 hrs post last dose; assay type: ADME, organism-based
# Summary of the method: (§5)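 nu/nu CD-1 mice bearing s.c. right-flank GEO xenografts dosed at 65 mg/kg for 12 days; plasma drug level sampled at 2 or 8 h after last dose; median reported.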
# [21] = Drug concentration in nu/nu CD-1 mouse plasma xenografted with human GEO cells at 65 mg/kg administered for 12 days and measured 2 hrs post last dose; assay type: ADME, organism-based; summary of the method: as §5
# OVCAR-5 [22] = experiment: Antitumor activity against human OVCAR-5 cells xenografted in nu/nu CD-1 mouse assessed as tumor growth inhibition at 50 mg/kg qd administered for 14 days and measured twice weekly relative to control; assay type: functional; conditions: OVCAR-5, 336 h, time 14 day, read-out: TGI; summary of the method: as §1
# Mus musculus [23] = experiment: In vivo inhibition of AKT phosphorylation at Ser473 residues in nu/nu CD-1 mouse xenografted with human GEO cells at 65 mg/kg administered for 12 days and measured 2 to 24 hrs post last dose by Western blot analysis relative to control; conditions: time 290-312 hrs
# Mus musculus [24] = experiment: In vivo inhibition of S6 phosphorylation at 235/236 residues in nu/nu CD-1 mouse xenografted with human GEO cells at 65 mg/kg administered for 12 days and measured 2 to 24 hrs post last dose by Western blot analysis; assay type: functional, organism-based; conditions: time 290-312 hrs; summary of the method: as §3
# OVCAR-5 [25] = experiment: Antitumor activity against human OVCAR-5 cells xenografted in nu/nu CD-1 mouse assessed as maximal tumor regression at 40 mg/kg qd administered for 14 days in presence of OSI-027 and measured twice weekly relative to control; assay type: functional; conditions: time 14 day
# NCI-H292 [26] = experiment: Antitumor activity against human NCI-H292 cells xenografted in nu/nu CD-1 mouse assessed as tumor growth inhibition at 40 mg/kg qd administered for 21 days in presence of OSI-027 and measured twice weekly relative to control; assay type: functional; conditions: NCI-H292, 504 h, time 21 day, read-out: TGI; summary of the method: as §1
# OVCAR-5 [27] = experiment: Antitumor activity against human OVCAR-5 cells xenografted in nu/nu CD-1 mouse assessed as tumor growth inhibition at 40 mg/kg qd administered for 14 days in presence of OSI-027 and measured twice weekly relative to control; assay type: functional; conditions: OVCAR-5, 336 h, time 14 day, read-out: TGI; summary of the method: as §1
# NCI-H292 [28] = experiment: Antitumor activity against human NCI-H292 cells xenografted in nu/nu CD-1 mouse assessed as tumor growth inhibition at 40 mg/kg qd administered for 21 days and measured twice weekly relative to control; assay type: functional; conditions: NCI-H292, 504 h, time 21 day, read-out: TGI; summary of the method: as §1
# NCI-H292 [29] = experiment: Antitumor activity against human NCI-H292 cells xenografted in nu/nu CD-1 mouse assessed as maximal tumor regression at 40 mg/kg qd administered for 21 days in presence of OSI-027 and measured twice weekly relative to control; assay type: functional; conditions: time 21 day
# OVCAR-5 [30] = experiment: Antitumor activity against human OVCAR-5 cells xenografted in nu/nu CD-1 mouse assessed as tumor growth inhibition at 40 mg/kg qd administered for 14 days and measured twice weekly relative to control; assay type: functional; conditions: OVCAR-5, 336 h, time 14 day, read-out: TGI; summary of the method: as §1
# RAC-alpha serine/threonine-protein kinase (Homo sapiens), sequence (P31749 whole entry): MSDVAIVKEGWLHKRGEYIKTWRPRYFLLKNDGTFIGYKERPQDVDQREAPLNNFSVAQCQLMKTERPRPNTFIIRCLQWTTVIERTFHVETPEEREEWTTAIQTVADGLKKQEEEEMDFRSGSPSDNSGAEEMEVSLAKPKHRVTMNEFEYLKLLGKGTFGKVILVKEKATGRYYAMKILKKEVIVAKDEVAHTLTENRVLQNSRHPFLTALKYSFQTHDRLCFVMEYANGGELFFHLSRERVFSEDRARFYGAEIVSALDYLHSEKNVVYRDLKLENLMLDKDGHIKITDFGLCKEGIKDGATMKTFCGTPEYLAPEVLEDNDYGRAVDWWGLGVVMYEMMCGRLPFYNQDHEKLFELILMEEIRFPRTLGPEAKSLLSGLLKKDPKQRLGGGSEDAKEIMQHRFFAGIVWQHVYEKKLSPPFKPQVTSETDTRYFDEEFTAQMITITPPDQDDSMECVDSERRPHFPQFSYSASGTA
# Vascular endothelial growth factor receptor 2, sequence (P35968 whole entry): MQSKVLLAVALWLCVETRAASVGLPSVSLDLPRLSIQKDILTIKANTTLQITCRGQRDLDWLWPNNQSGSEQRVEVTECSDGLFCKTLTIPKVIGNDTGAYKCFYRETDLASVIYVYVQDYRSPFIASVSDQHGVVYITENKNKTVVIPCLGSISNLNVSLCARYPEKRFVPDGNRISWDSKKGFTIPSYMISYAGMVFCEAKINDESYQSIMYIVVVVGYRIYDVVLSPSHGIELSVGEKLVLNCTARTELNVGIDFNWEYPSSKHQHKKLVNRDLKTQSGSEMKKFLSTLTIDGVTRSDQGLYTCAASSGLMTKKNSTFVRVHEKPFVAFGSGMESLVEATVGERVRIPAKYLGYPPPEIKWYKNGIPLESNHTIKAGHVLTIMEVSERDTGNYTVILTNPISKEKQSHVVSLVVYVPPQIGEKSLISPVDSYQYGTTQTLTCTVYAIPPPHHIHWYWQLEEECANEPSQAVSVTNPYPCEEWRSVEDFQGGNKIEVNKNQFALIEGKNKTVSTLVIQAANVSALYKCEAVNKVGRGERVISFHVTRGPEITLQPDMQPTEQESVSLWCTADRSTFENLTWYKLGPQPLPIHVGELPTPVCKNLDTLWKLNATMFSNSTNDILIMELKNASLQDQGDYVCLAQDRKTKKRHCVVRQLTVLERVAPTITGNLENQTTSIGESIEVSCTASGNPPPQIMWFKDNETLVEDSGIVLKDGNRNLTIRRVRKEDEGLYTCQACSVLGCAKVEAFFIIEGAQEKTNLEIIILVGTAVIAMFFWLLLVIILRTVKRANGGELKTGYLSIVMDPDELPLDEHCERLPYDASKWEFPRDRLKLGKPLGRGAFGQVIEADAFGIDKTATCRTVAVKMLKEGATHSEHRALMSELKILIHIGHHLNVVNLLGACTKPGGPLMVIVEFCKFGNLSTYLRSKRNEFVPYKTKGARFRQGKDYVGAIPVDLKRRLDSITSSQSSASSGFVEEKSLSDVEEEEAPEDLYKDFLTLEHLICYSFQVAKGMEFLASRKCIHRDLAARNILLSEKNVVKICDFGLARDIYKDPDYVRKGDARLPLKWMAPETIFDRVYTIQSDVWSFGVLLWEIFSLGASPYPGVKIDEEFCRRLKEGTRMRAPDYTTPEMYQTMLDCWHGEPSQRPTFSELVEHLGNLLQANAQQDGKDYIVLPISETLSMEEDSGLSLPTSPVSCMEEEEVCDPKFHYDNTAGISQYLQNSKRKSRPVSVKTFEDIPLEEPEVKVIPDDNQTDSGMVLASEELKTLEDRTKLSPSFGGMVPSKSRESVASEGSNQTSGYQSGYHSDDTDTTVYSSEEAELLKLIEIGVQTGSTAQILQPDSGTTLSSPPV
# Proto-oncogene tyrosine-protein kinase Src, sequence (P12931 2-536 limits assumed): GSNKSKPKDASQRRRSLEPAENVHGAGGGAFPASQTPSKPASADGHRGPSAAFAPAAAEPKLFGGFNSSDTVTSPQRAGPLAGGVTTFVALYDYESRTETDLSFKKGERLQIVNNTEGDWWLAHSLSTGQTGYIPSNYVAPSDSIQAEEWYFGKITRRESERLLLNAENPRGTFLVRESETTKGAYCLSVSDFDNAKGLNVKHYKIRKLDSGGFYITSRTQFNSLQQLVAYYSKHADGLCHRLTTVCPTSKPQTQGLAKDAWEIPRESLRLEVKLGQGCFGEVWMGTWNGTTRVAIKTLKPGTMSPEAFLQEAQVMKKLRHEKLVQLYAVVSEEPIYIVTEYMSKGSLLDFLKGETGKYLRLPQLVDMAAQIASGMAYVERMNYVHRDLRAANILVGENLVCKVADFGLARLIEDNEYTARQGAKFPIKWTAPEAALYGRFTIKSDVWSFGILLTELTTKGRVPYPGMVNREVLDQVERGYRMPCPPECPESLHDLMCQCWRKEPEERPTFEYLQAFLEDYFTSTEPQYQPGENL
# Phosphatidylinositol 4,5-bisphosphate 3-kinase catalytic subunit gamma isoform, sequence (P48736 whole entry, canonical isoform): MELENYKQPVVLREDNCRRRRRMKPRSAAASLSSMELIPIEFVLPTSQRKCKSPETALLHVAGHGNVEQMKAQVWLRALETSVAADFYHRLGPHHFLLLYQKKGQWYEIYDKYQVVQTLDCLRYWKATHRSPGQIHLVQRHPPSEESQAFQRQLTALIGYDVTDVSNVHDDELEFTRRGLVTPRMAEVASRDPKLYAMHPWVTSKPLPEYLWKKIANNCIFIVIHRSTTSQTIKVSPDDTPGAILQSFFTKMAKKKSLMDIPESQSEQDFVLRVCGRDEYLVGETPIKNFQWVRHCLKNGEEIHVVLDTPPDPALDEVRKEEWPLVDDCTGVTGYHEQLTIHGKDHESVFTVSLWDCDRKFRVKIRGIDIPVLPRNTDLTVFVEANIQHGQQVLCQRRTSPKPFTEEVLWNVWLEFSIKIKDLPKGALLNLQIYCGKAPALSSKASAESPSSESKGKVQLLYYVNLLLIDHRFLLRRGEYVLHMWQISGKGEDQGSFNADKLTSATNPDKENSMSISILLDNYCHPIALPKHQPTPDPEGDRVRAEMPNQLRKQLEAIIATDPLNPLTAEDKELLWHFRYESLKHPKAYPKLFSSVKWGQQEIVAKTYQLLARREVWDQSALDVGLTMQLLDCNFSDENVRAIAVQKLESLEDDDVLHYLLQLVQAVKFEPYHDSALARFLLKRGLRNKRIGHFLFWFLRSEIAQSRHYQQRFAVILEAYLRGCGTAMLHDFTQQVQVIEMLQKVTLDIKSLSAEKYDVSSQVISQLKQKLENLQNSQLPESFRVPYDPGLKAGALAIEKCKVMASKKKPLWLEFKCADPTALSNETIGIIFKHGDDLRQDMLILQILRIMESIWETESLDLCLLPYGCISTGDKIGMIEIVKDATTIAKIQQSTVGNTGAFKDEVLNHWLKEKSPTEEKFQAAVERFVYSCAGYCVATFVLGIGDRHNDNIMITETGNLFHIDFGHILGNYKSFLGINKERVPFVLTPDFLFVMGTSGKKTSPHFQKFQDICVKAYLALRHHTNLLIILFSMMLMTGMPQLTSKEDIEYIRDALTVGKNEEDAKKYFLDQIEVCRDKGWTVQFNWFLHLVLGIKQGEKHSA
# Epidermal growth factor receptor, sequence (P00533 whole entry): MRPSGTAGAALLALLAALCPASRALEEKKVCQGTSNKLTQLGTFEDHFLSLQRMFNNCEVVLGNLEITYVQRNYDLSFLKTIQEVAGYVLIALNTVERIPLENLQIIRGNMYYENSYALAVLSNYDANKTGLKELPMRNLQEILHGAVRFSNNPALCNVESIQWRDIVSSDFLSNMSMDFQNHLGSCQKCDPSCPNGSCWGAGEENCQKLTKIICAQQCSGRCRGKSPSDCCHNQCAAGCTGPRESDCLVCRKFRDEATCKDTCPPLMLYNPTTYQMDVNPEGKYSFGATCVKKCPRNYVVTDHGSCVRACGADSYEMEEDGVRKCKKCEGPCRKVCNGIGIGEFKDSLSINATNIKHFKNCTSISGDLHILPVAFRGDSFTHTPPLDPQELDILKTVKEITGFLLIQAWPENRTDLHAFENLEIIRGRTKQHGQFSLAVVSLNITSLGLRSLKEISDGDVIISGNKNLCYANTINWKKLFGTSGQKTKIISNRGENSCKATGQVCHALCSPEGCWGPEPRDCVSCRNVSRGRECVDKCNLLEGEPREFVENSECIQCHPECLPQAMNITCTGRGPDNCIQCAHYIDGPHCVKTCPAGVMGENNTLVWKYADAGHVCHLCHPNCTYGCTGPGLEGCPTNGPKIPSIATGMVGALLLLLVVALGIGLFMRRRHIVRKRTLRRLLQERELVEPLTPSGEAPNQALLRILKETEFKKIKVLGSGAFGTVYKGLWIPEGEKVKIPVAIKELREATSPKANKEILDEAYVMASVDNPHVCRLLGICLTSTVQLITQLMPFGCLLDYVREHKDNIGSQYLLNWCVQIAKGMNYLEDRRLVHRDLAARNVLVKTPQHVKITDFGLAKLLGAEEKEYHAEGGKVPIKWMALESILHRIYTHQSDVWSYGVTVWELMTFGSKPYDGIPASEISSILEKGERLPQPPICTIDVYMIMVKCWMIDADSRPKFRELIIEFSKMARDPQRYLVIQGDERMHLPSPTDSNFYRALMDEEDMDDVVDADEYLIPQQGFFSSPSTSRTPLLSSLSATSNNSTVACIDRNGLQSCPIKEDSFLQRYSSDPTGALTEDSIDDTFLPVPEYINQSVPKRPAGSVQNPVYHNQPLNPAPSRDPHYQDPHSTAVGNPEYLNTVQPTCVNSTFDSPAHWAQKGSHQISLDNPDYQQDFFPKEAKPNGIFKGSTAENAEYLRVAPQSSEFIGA
# Eukaryotic translation initiation factor 4E-binding protein 1 (Homo sapiens), sequence (Q13541 whole entry): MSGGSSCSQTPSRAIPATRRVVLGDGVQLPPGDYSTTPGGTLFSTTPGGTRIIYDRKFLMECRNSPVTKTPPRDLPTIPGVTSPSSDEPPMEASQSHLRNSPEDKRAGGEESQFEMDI
smiles,measurement,setting,value
COc1cccc2cc(-c3nc([C@H]4CC[C@H](C(=O)O)CC4)n4ncnc(N)c34)[nH]c12 [OSI-027],Activity,OVCAR-5 [1],38%
same,IC50,[2],> 40000 nM
same,IC50,[3],> 20000 nM
same,inhibition in vivo at 50 mg/kg,OVCAR-5 [4],100%
same,Activity,GEO,Active
same,IC50,Ephrin type-A receptor 2,> 40000 nM
same,inhibition in vivo at 50 mg/kg,NCI-H292 [5],61%
same,inhibition,OVCAR-3 [6],Active
same,inhibition in vivo at 50 mg/kg,NCI-H292 [7],100%
same,inhibition,[8],Dose-Dependent Effect
same,IC50,[9],1000 nM
same,IC50,[10],> 40000 nM
same,IC50,[11],4 nM
same,IC50,[12],420 nM
same,inhibition,Mus musculus [13],Active
same,IC50,[14],> 30000 nM
same,Activity,NCI-H292 [15],59%
same,inhibition,[16],Dose-Dependent Effect
same,inhibition,OVCAR-3 [17],Active
same,IC50,[18],> 40000 nM
same,inhibition,[19],Dose-Dependent Effect
same,IC50,mTORC2,65 nM
same,IC50,mTORC1,22 nM
same,concentration at 296 h,[20],14.9 µM
same,concentration at 290 h,[21],21.3 µM
same,inhibition in vivo at 50 mg/kg,OVCAR-5 [22],55%
same,inhibition,Mus musculus [23],Active
same,inhibition,Mus musculus [24],Active
CCN(CC)CCNC(=O)c1c(C)[nH]c(/C=C2\C(=O)Nc3ccc(F)cc32)c1C [SUNITINIB],Activity,OVCAR-5 [25],38%
same,inhibition in vivo at 40 mg/kg,NCI-H292 [26],100%
same,inhibition in vivo at 40 mg/kg,OVCAR-5 [27],100%
same,inhibition in vivo at 40 mg/kg,NCI-H292 [28],47%
same,Activity,NCI-H292 [29],59%
same,inhibition in vivo at 40 mg/kg,OVCAR-5 [30],68%
